{"source": "ChEMBL document CHEMBL4002590", "about": "“Design and Synthesis of a Pan-Janus Kinase Inhibitor Clinical Candidate (PF-06263276) Suitable for Inhaled and Topical Delivery for the Treatment of Inflammatory Diseases of the Lungs and Skin” (J Med Chem, 2017)", "key": {"[1]": {"biological_target": "5-hydroxytryptamine receptor 7 (Homo sapiens) (UniProt P34969)", "sequence (P34969 whole entry)": "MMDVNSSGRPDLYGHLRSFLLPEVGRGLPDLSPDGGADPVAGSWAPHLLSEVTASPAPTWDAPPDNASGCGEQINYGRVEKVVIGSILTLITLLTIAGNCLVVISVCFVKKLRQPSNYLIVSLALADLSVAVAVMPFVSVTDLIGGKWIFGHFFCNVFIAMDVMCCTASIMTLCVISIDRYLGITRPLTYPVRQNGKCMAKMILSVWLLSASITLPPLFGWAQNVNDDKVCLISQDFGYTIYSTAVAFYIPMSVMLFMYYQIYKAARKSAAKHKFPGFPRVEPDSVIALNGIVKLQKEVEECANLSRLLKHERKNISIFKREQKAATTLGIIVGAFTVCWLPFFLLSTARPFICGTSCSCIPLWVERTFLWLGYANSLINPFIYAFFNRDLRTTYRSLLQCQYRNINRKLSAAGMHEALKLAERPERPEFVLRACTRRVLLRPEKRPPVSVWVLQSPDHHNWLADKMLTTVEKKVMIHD", "assay": "Antagonist activity at recombinant human 5-HT7 receptor expressed in CHO cells assessed as inhibition of serotonin-induced cAMP accumulation at 10 uM after 30 mins by HTRF method relative to control", "type": "functional, cell-based"}, "[2]": {"assay": "Volume of distribution at steady state in dog at 0.1 mg/kg, iv administered as 30 mins infusion", "type": "ADME, organism-based, Canis lupus familiaris", "settings": "in vivo, read-out: Vdss"}, "[3]": {"biological_target": "T1, Tyrosine-protein kinase JAK2 (Homo sapiens, UniProt O60674)", "T1 sequence (O60674 whole entry)": "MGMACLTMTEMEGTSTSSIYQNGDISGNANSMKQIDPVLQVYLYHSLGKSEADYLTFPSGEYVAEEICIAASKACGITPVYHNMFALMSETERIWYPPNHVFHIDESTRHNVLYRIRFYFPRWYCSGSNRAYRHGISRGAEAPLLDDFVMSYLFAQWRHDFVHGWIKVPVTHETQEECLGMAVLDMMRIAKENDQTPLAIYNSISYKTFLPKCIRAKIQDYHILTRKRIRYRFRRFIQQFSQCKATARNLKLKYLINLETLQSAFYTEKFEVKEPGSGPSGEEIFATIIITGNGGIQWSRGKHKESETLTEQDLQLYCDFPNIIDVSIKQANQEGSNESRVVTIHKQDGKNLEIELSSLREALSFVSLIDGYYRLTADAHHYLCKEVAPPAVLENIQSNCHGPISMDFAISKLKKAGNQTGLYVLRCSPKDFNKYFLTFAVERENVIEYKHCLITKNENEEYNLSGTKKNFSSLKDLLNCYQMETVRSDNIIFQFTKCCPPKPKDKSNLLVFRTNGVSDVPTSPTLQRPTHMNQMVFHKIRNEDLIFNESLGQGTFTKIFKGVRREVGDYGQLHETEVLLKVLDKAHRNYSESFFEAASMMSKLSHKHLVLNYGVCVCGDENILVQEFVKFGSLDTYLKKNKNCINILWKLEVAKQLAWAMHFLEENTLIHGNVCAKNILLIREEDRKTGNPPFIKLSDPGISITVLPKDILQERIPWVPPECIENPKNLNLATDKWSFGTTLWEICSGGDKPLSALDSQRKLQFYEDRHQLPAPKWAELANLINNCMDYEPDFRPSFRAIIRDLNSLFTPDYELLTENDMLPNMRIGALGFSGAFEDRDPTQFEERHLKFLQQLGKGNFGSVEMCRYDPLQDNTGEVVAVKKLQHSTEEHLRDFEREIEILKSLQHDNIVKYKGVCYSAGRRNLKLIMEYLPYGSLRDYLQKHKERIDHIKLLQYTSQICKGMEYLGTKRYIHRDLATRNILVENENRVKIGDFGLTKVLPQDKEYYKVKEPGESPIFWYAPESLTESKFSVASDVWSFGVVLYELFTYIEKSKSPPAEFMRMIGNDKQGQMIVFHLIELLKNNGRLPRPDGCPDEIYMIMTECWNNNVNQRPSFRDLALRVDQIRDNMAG"}, "[4]": {"biological_target": "Non-receptor tyrosine-protein kinase TYK2 (Homo sapiens, UniProt P29597)", "sequence (P29597 whole entry)": "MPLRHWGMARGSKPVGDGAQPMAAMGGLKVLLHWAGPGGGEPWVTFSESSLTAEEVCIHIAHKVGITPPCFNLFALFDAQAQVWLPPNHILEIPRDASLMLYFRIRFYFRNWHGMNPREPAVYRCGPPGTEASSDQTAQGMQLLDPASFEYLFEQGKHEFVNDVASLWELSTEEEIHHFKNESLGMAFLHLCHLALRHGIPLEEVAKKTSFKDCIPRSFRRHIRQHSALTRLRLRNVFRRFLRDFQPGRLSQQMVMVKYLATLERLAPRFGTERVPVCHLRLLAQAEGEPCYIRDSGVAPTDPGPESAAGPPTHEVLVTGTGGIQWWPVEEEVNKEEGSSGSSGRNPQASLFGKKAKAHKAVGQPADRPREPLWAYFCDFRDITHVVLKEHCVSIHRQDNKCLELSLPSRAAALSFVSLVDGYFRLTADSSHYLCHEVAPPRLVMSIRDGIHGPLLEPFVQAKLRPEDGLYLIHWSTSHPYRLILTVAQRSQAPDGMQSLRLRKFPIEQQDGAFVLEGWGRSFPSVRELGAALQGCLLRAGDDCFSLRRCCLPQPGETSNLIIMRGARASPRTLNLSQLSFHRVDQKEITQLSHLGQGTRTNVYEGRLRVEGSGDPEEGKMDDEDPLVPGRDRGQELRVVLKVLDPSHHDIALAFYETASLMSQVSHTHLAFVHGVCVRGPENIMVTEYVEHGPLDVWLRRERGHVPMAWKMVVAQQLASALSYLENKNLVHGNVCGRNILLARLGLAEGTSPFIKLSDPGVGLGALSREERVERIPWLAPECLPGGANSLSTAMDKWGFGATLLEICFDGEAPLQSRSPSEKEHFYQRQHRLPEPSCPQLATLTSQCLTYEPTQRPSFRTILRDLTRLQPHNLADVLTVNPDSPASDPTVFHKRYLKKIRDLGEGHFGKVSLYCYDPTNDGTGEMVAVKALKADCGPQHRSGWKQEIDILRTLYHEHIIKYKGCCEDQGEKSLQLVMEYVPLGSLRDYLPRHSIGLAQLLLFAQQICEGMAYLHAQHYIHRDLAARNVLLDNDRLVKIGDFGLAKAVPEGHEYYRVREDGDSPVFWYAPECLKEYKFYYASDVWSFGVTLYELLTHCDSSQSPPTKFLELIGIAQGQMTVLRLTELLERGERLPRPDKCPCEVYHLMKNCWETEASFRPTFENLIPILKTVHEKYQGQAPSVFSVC", "assay": "Inhibition of Tyk2 (unknown origin) using peptide substrate preincubated for 60 mins followed by substrate addition and measured after 60 mins by microfluidic assay", "outline": "(§1)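 Caliper microfluidic assay of peptide-substrate phosphorylation by the relevant JAK enzyme, run at 1 mM ATP; IC50 values are geometric means of at least three determinations.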"}, "Mus musculus": {"system": "Mus musculus", "assay": "In vivo inhibition of JAK2/TYK2 in Balb/c mouse model of IL-23 induced inflammation assessed as reduction of ear swelling pretreated topically as 4 % solution bid on ear for 12 consecutive days followed by IL-23 stimulation at 2 hrs post compound treatment on day 2, 4, 7, 9 and 11", "type": "functional", "outline": "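Mouse ear dermal model: compound applied topically as a 4% solution in propylene glycol 30, PEG400 30, dimethyl isosorbide 10, glycerin 25.9, BHA 0.1 (% wt/wt); repeated IL-23 ear injections, with ear swelling followed over 11 days.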"}, "Janus Kinase (JAK)": {"biological_target": "Janus Kinase (JAK) (Homo sapiens, UniProt P52333+P23458+O60674+P29597)"}, "Rattus norvegicus [5]": {"system": "Rattus norvegicus", "assay": "Unbound clearance in rat at 0.5 mg/kg, iv", "type": "ADME, organism-based", "settings": "in vivo"}, "[6]": {"assay": "Lipophilicity, logD of the compound by shake flask method", "type": "physicochemical", "settings": "octanol/water", "outline": "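log D measured by the shake flask method.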"}, "[7]": {"biological_target": "Aurora kinase A (Homo sapiens) (UniProt O14965)", "sequence (O14965 whole entry)": "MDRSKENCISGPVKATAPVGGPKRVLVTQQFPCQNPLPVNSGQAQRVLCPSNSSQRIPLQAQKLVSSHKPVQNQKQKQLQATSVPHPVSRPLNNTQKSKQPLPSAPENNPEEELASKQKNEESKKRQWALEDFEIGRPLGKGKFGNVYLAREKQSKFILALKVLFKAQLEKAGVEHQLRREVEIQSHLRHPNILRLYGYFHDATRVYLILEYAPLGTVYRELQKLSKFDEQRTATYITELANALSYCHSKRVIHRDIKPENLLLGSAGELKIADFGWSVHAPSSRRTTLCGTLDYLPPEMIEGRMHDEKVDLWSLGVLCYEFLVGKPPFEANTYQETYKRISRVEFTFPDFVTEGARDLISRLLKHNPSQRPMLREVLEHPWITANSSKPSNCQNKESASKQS", "assay": "Inhibition of recombinant human AurA/Aur 2 kinase expressed in insect Sf21 cells at 10 uM using Ulight-RRRSLLE substrate after 15 mins by LANCE assay", "outline": "(§2)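 Single-point screen at 10 μM within a broad panel of radioligand binding and enzyme inhibition assays covering receptors, transporters, enzymes and ion channels.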"}, "Liver": {"system": "Liver", "assay": "Metabolic stability in human liver microsomes assessed per mg protein", "type": "ADME, microsome", "outline": "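Metabolic stability measured as turnover in human liver microsomes.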"}, "[8]": {"biological_target": "T1, Tyrosine-protein kinase JAK2", "assay": "Inhibition of GST tagged human recombinant JAK2 catalytic domain expressed in baculovirus using peptide substrate preincubated for 60 mins followed by substrate addition and measured after 60 mins by microfluidic assay", "outline": "as §1"}, "[9]": {"assay": "Drug metabolism in human liver microsomes assessed as UGT-mediated compound glucuronidation per mg protein in presence of microsomal activator Brij58 and cofactor UDPGA", "type": "ADME", "outline": "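Human liver microsomes supplemented with the activator Brij58 and cofactor UDPGA, NADPH omitted, to measure phase II glucuronidation turnover.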"}, "[10]": {"assay": "Terminal half life in dog at 0.1 mg/kg, iv administered as 30 mins infusion", "type": "ADME, organism-based, Canis lupus familiaris", "settings": "in vivo, read-out: beta t1/2 (converted)"}, "[11]": {"assay": "Volume of distribution at steady state in rat at 0.5 mg/kg, iv", "type": "ADME, organism-based", "settings": "in vivo, read-out: Vdss"}, "Rattus norvegicus [12]": {"organism": "Rattus norvegicus", "assay": "Displacement of [3H]batrachotoxinin from rat cerebral cortex sodium channel site-2 at 10 uM after 60 mins by scintillation counting method relative to control", "outline": "as §2"}, "Rattus norvegicus [13]": {"system": "Rattus norvegicus", "assay": "Genotoxicity in iv dosed rat after 7 days by peripheral blood micronucleus assay", "type": "toxicity, organism-based", "settings": "in vivo, 168 h"}, "[14]": {"biological_target": "T2, Tyrosine-protein kinase JAK3 (Homo sapiens, UniProt P52333)", "T2 sequence (P52333 whole entry)": "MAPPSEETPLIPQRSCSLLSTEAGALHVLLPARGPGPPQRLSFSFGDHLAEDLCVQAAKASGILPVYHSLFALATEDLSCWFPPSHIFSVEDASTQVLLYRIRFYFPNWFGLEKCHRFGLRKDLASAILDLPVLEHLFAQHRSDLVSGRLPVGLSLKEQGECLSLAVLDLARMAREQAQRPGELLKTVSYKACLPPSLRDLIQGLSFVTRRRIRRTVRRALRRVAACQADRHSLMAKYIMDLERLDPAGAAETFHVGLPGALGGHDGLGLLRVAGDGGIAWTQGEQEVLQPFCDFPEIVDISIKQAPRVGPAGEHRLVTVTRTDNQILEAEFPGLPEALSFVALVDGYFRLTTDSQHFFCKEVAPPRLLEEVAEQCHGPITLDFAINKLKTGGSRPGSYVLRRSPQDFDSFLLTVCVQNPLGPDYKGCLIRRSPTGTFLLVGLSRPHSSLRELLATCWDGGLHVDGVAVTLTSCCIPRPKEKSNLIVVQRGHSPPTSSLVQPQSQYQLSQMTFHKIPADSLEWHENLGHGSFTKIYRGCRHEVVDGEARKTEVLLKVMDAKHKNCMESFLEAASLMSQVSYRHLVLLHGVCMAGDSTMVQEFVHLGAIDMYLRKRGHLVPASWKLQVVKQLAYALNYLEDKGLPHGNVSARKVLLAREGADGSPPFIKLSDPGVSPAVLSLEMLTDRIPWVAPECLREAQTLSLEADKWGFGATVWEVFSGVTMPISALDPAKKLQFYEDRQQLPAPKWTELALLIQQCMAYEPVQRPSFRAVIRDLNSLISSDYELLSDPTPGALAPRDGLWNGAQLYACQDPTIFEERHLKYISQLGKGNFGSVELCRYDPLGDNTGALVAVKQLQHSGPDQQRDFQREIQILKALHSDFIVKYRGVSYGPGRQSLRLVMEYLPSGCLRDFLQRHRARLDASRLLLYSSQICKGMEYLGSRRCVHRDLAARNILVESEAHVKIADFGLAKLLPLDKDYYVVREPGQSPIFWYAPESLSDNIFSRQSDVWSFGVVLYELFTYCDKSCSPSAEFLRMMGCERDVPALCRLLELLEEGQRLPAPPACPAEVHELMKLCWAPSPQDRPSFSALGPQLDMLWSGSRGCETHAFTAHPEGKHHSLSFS", "assay": "Inhibition of GST tagged human recombinant JAK3 catalytic domain expressed in baculovirus using peptide substrate preincubated for 60 mins followed by substrate addition and measured after 60 mins by microfluidic assay", "outline": "as §1"}, "[15]": {"assay": "Terminal half life in iv dosed rat at 0.5 mg/kg", "type": "ADME, organism-based", "settings": "in vivo, read-out: beta t1/2 (converted)"}, "[16]": {"biological_target": "Alpha-2B adrenergic receptor (Homo sapiens) (UniProt P18089)", "sequence (P18089 whole entry)": "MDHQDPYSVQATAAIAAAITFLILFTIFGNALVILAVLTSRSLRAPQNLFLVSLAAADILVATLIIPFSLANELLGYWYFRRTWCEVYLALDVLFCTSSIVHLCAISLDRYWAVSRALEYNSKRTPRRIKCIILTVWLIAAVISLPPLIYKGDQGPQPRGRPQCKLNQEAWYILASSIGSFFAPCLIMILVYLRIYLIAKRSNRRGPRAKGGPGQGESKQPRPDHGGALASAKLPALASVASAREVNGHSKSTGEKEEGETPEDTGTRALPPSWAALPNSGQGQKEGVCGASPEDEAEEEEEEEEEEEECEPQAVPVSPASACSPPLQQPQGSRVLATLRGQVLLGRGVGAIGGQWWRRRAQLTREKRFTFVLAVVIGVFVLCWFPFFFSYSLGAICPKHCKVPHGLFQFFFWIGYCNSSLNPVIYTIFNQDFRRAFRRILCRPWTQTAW", "assay": "Antagonist activity at recombinant human alpha 2B adrenergic receptor expressed in HEK293 cells assessed as inhibition of dexmedetomidine-induced cAMP accumulation at 10 uM after 30 mins by HTRF method", "type": "functional, cell-based"}, "[17]": {"biological_target": "Acetylcholinesterase (Homo sapiens) (UniProt P22303)", "sequence (P22303 whole entry)": "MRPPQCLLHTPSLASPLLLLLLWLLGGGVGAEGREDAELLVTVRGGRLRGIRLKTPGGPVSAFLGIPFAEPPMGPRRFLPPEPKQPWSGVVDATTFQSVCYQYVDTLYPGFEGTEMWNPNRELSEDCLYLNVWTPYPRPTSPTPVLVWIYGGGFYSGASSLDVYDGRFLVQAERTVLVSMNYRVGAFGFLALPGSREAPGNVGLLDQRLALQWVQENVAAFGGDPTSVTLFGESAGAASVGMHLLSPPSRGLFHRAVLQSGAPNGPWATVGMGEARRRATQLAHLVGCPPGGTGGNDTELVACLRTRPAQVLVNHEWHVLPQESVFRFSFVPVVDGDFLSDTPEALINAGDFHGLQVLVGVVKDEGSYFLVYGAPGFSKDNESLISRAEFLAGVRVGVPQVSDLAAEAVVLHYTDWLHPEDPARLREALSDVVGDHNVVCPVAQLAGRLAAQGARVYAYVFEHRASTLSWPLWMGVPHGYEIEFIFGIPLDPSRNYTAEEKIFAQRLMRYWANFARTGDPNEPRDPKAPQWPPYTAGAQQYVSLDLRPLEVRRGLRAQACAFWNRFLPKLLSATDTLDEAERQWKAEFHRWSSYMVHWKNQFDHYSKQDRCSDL", "assay": "Inhibition of recombinant human acetylcholinesterase expressed in HEK-293 cells at 10 uM using acetylthiocholine substrate after 30 mins by photometry", "type": "cell-based", "outline": "as §2"}, "[18]": {"assay": "Oral bioavailability in rat at 1 mg/kg", "type": "ADME, organism-based", "settings": "in vivo"}, "Rattus norvegicus [19]": {"system": "Rattus norvegicus", "assay": "Toxicity in iv dosed rat for 7 days", "type": "organism-based", "settings": "in vivo, 168 h", "outline": "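Exploratory 7-day intravenous toxicology studies in rat and dog; margins expressed over total plasma AUC relative to projected exposure at a 200 μg human lung dose.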"}}, "data": [{"smiles": "CCc1cc(O)c(F)cc1-c1ccc2c(-c3nc4c([nH]3)CCN(C(=O)c3cnc(N5CCCCC5)cn3)C4)n[nH]c2c1", "values": [{"measurement": "inhibition", "setting": "[1]", "result": "> 50", "unit": "%"}, {"measurement": "Vd", "setting": "[2]", "result": 1, "unit": "L/kg"}, {"measurement": "fIC50", "setting": "[3]", "result": 5.2, "unit": "nM"}, {"measurement": "IC50", "setting": "[4]", "result": 29.7, "unit": "nM"}, {"measurement": "inhibition (INH)", "setting": "Mus musculus", "result": 48, "unit": "%"}, {"measurement": "T1/2", "setting": "Janus Kinase (JAK)", "result": "> 6", "unit": "h"}, {"measurement": "CL free", "setting": "Rattus norvegicus [5]", "result": "> 2880", "unit": "L/h/kg"}, {"measurement": "logD", "setting": "[6]", "result": 3.9}, {"measurement": "inhibition", "setting": "[7]", "result": "> 50", "unit": "%"}, {"measurement": "Stability", "setting": "Liver", "result": 101, "unit": "µL/min"}, {"measurement": "IC50", "setting": "[8]", "result": 23.1, "unit": "nM"}, {"measurement": "Drug metabolism", "setting": "[9]", "result": 129, "unit": "µL/min"}, {"measurement": "half-life", "setting": "[10]", "result": 2, "unit": "h"}, {"measurement": "Vd", "setting": "[11]", "result": 0.8, "unit": "L/kg"}, {"measurement": "inhibition", "setting": "Rattus norvegicus [12]", "result": "> 50", "unit": "%"}, {"measurement": "Activity", "setting": "Rattus norvegicus [13]", "result": "Non-Toxic"}, {"measurement": "IC50", "setting": "[14]", "result": 59.9, "unit": "nM"}, {"measurement": "half-life", "setting": "[15]", "result": 2.1, "unit": "h"}, {"measurement": "inhibition", "setting": "[16]", "result": "> 50", "unit": "%"}, {"measurement": "inhibition", "setting": "[17]", "result": "> 50", "unit": "%"}, {"measurement": "bioavailability", "setting": "[18]", "result": "< 5", "unit": "%"}, {"measurement": "Activity", "setting": "Rattus norvegicus [19]", "result": "Non-Toxic"}]}]}
